An excerpt weighted towards active compounds, which were near 3% of everything screened.
PGC1a acetyl inh: lowers PGC1a acetylation signal in U2OS cells; AlphaScreen anti-acetyl-lysine; with virally co-expressed GCN5 acetyltransferase; inhibition, % at 15.6 µM; actives 0.17% (n = 350,000); AID 651687;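 active = every replicate shows inhibition of at least 40%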;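 also: 0% = neutral control wells and 100% = positive control wells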
Statin myotox sup: protects C2C12 myotubes from simvastatin toxicity | ATP luminescence, 48 h; scaled: DMSO 0, geranylgeraniol control 100 | actives 0.78% (n = 330,000) | rescue of ATP level, % at 7.49 µM;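 active = mean ATP rescue above about 67%, or every replicate alone reaching that limit, limit read from the data, passing the limit was not always enough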;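 also: myotubes were challenged with 10 µM simvastatin during compound exposure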
SIRT5 inh: blocks human SIRT5 desuccinylation of peptide; Q9NXA8; Purified SirT5, succinyl-peptide AMC, trypsin-coupled fluorescence; inhibition, % at 15 µM; actives 1.1% (n = 330,000); AID 652115; in the data active = inhibition above about 15%
Target sequence (Q9NXA8 whole entry, looked up): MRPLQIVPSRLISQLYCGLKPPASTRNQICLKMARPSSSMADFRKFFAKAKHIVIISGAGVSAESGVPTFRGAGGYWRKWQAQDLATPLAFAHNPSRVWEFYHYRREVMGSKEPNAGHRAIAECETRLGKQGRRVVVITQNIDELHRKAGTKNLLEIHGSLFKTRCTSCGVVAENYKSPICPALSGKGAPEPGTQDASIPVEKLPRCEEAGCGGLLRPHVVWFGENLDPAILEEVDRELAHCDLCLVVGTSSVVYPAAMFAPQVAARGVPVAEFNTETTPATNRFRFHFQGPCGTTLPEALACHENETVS
Ecoli rRNA inh: inhibits bacterial ribosomal RNA function over humanized ribosomes; E. coli WT GFP vs humanized-ribosome RFP mutants, fluorescence, 24 h; stronger effect = lower value; DMSO median 0, no signal -100; actives 1.6% (n = 350,000); GFP signal change (wild-type ribosome), % (no concentration beside the values); AID 720706;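 active = significant combined selectivity score with lowered wild-type GFP, culture density cut under 30%, mutant RFP and density less affected; inactive = any of these conditions unmet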
Cneo AK release: Cryptococcus neoformans lysis via adenylate kinase release; C. neoformans lysis, adenylate kinase release luminescence, 4 h; normalised: neutral wells 0, clomiphene wells 100; lysis activity, % at 15 µM; actives 0.2% (n = 360,000); AID 651654;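 active = mean lysis activity across replicates of at least 80%, whatever share of replicates individually reach that level; inactive = mean lysis activity below 80%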
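Schedule: static 4 h at 37 °C with compound, 1 h detection; system: C. neoformans cells; benchmarks: Clomiphene as positive control; buffer or medium: fresh YPD medium; measure: luminescence rise reflecting yeast cell lysis; measured by: luminescent adenylate kinase detection reagent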
S100A4 inh HTS: S100A4-myosin IIA interaction inhibition. P26447. S100A4/TAMRA-MyoIIA peptide fluorescence polarization. inhibition, % at 10.7 µM. actives 0.14% (n = 360,000). AID 652163;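 active = mean inhibition of at least 70% across replicates, with every replicate also reaching that level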
Target sequence (P26447 whole entry, looked up): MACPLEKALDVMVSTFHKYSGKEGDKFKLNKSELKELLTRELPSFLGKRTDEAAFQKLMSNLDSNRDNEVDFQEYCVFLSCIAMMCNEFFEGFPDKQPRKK
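System – human S100A4 monomer protein, biochemical binding assay · Buffer or medium – Calcium-containing HEPES buffer, pH 7.2 · Timing – 5 min between mix addition and reading · Also added – TAMRA-labelled myosin IIA heavy-chain peptide probe, 5 nM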
* marks the source's active call; other numbers are inactive results; . = no result given.

SMILES	PGC1a acetyl inh	Statin myotox sup	SIRT5 inh	Ecoli rRNA inh	Cneo AK release	S100A4 inh HTS
CC(C)C[C@@H]1COc2cccc(N3CCCC3)c2S(=O)(=O)N1	.	.	-2.7	-28.0*	.	0.9
O=C1c2ccccc2C(=O)c2c1ccc1c(=O)n(C3CCCCC3)[nH]c21	.	2.3	18.8*	-4.5	0.0	-6.2
CC(C)N(C(=O)[C@H]1C[C@H](CC(=O)NCc2ccco2)C(=O)N2CCc3c([nH]c4cc(CCC(=O)N(C)C)ccc34)[C@]12C)C(C)C	.	-8.2	29.5*	1.7	-0.9	0.7
CCOc1ccc(CCNC(=O)c2ccc(CS(=O)Cc3ccc(Cl)cc3)o2)cc1OCC (stereo not drawn)	3.2	-1.8	0.5	-31.9*	0.9	3.0
Cc1noc(C)c1S(=O)(=O)N(C)C[C@H]1Oc2ccc(NC(=O)c3ccncc3)cc2C(=O)N([C@H](C)CO)C[C@@H]1C	.	.	.	6.6	.	.
O=C(COC(=O)C1CC2C=CC1C2)NCc1ccco1 (stereo not drawn)	-4.7	101.3*	.	.	4.9	.
CS/C(=N\S(=O)(=O)c1cccs1)Nc1ccc(Cl)cc1	.	.	-3.2	-29.8*	.	6.3
CC(=O)N1[C@H](CN(C(=O)c2ccccc2)C(C)C)[C@@H](c2ccccc2)[C@@H]1CO	-17.4	-4.9	0.6	0.1	-4.3	9.5
CN(C)CCC(=O)C(Cc1ccccc1)c1ccccc1 (stereo not drawn)	-1.8	3.1	-2.7	5.0	-1.6	0.2
O=C(Nc1cccc(F)c1)N1C[C@@H]2[C@H](c3ccccc31)[C@@H](CO)N2C(=O)Cc1ccccn1	0.6	-17.7	-0.2	-44.5	17.5	3.3
O=C(c1ccc(N2C(=O)CCC2=O)cc1)N1CCCSC1=Nc1ccccc1	2.8	-3.3	.	.	2.7	84.1*
O=C1CN(C(=O)CSc2nc(-c3ccc(Cl)cc3)cs2)c2ccccc2N1	-12.9	-6.9	15.0*	-20.5	-0.9	0.7
S=c1[nH]nc(SCc2ccccc2)c2[nH]cnc12	0.4	-2.0	.	-17.3*	-0.5	3.2
C[C@H]1CCCCO[C@@H](CN(C)Cc2ccncc2)[C@@H](C)CN([C@@H](C)CO)C(=O)c2cc(NC(=O)Nc3ccccc3)ccc2O1	2.0	.	4.5	-0.9	99.5*	-5.5
Cc1ccc(-c2nc(NCc3ccco3)c3ccccc3n2)cc1	-10.8	-5.8	-1.2	-51.0	.	-1.6
C[C@H](CO)N1C[C@H](C)[C@H](CN(C)Cc2ccccc2)Oc2ccc(NC(=O)CCCCCC(=O)Nc3ccccc3N)cc2CC1=O	0.2	79.9*	0.5	-2.8	-2.6	-1.0
CCCNC(=O)NC[C@H]1CC[C@@H]2[C@@H](CN2S(=O)(=O)c2ccccc2[N+](=O)[O-])O1	.	.	-1.9	.	.	2.8
COc1cccc(CN2[C@@H](CO)[C@@H](c3ccccc3)C23CN(Cc2ccccc2OC)C3)c1	.	.	.	-2.0	.	.
Cc1[nH]n2c(=O)c3c(nc2c1-c1ccc(F)cc1)CCCC3	0.1	.	1.9	2.6	.	3.7
O=C(COC(=O)c1ccccc1C(=O)c1ccc(Cl)cc1)NCCc1ccccc1	.	.	-7.3	-29.2*	4.0	-4.1
O=C(NC1CCCCC1NC(=O)c1ccco1)c1ccco1 (stereo not drawn)	.	7.0	2.2	16.8	1.0	0.1
Cc1nn(Cc2ccccc2Cl)c2sc(C(=O)NCc3ccc4c(c3)OCO4)cc12	-15.9	125.5*	.	.	-0.7	.
O=c1[nH]cnc2scc(-c3ccsc3)c12	-4.1	117.2*	.	.	-0.8	.
O=C(N/N=C/c1cccnc1)c1cc(-c2ccc(Cl)cc2)nc2ccccc12	.	-13.4	-3.5	7.8	-0.1	-0.5
COc1cc(NC(=O)CSCc2ccc(Cl)cc2Cl)c(C(=O)O)cc1OC	11.4	0.6	3.6	-20.4*	-1.6	3.3
SMILES	PGC1a acetyl inh	Statin myotox sup	SIRT5 inh	Ecoli rRNA inh	Cneo AK release	S100A4 inh HTS
O=C1NC[C@H](CCCCN2C[C@H](Cc3ccc(O)cc3)N(CCc3ccccc3)C(=O)C2=O)N(CC2CCCCC2)C1=O	.	.	.	-27.1*	.	-0.2
CC1CCN(c2nc(-c3cccnc3)nc3scc(-c4ccccc4)c23)CC1	.	.	-1.5	8.2	.	5.9
C[C@@H](NC(=O)C[C@@H]1CC[C@@H](NS(=O)(=O)c2cccc(F)c2)[C@@H](CO)O1)c1ccccc1	2.1	6.3	-3.5	1.3	-3.7	-18.2
O=C(NC1CCCCC1)[C@H]1[C@H](CO)[C@H]2Cn3c(cccc3=O)[C@H]2N1CC1CCCCC1	.	-11.0	-0.3	1.1	4.0	3.2
COc1ccc2cc(CN(CC3CCCO3)S(=O)(=O)c3ccccc3Cl)c(=O)[nH]c2c1 (stereo not drawn)	3.5	12.2	.	-36.1*	-0.7	-2.8
COc1cccc(CN2[C@H](CO)[C@@H]3c4ccccc4N(C(=O)c4cccnc4)C[C@@H]32)c1	9.1	2.7	10.9	2.5	1.4	22.8
CC(SC(=S)N1CCCC1)C(=O)O (stereo not drawn)	-1.9	.	20.3*	12.1	.	-4.6
C[C@H]1CN([C@@H](C)CO)C(=O)c2cc(C3=CCCCC3)cnc2O[C@H]1CN(C)C(=O)c1ccncc1	-1.6	11.7	-3.2	4.2	6.4	3.5
COC(=O)COc1cc(C)cc2oc(=O)c(CC(=O)OC)c(C)c12	8.1	108.4*	.	.	-1.1	.
COc1ccc(S(=O)(=O)Nc2cccc3c2O[C@@H](CN(C)S(=O)(=O)c2ccc(Cl)cc2)[C@H](C)CN([C@H](C)CO)C3=O)cc1	4.6	-25.7	-1.4	0.1	-2.8	2.1
C[C@@H]1CCCCO[C@H](CN(C)C(=O)Nc2ccc(F)cc2)[C@@H](C)CN([C@@H](C)CO)C(=O)c2cc(NC(=O)c3ccccc3)ccc2O1	-0.6	.	-3.3	-4.2	-2.8	-5.1
COc1ccc(S(=O)(=O)Nc2ccc3c(c2)CC(=O)N([C@@H](C)CO)C[C@@H](C)[C@@H](CN(C)C(=O)Nc2ccc4c(c2)OCO4)O3)cc1	-8.4	-12.9	0.9	-2.3	1.8	1.2
Cc1noc(NS(=O)(=O)c2ccc(NC(=O)c3cnc4scc(C)n4c3=O)cc2)c1C	6.2	-5.6	15.5*	-10.0	3.2	-6.4
CNC[C@H]1Oc2ccc(NC(=O)Nc3ccc(OC)cc3)cc2C(=O)N([C@@H](C)CO)C[C@@H]1C	-1.5	31.5	.	0.2	-3.1	3.9
O=C(NC1c2ccccc2-c2ccccc21)c1ccco1	-12.4	120.1*	.	.	-0.2	.
O=C(Nc1ccc(N2CCN(C(=O)c3ccccc3)CC2)c(Cl)c1)c1ccc(Br)o1	-0.3	-23.3	-0.3	-22.6*	.	-11.6
C[C@@H]1CCCCO[C@H](CN(C)Cc2ccc(C(F)(F)F)cc2)[C@@H](C)CN([C@H](C)CO)C(=O)c2cc(NS(=O)(=O)c3cccs3)ccc2O1	14.4	-21.8	4.6	-2.5	-3.0	29.5
O=C(Nc1cccc(Cl)c1)Nc1nccs1	.	-10.4	.	.	-0.7	.
Cc1noc(C)c1NC(=O)Nc1ccc2c(c1)C(=O)N([C@H](C)CO)C[C@H](C)[C@H](CN(C)S(=O)(=O)c1ccc(F)cc1)O2	0.4	-3.0	0.0	1.2	15.2	0.9
COC(=O)CN1C(=S)N(c2ccc(F)cc2)C(=O)C1CC(=O)Nc1ccccc1 (stereo not drawn)	-0.3	.	-4.5	-6.1	-3.4	-18.6
